Experimental data: ChEMBL document CHEMBL3997769, “Discovery and preclinical evaluation of 7-benzyl-N-(substituted)-pyrrolo[3,2-d]pyrimidin-4-amines as single agents with microtubule targeting effects along with triple-acting angiokinase inhibition as antitumor agents” (Bioorg Med Chem, 2017)

Assays:
OVCAR-8 [1] = assay: Growth inhibition of human OVCAR8 cells measured after 96 hrs by sulforhodamine B assay; assay type: functional, cell-based; settings: OVCAR-8, 96 h
NCI/ADR-RES [2] = assay: Growth inhibition of human NCI/ADR-RES cells over expressing Pgp measured after 96 hrs by sulforhodamine B assay; assay type: functional, cell-based
HeLa [3] = assay: Growth inhibition of human HeLa cells over expressing beta3-tubulin measured after 96 hrs by sulforhodamine B assay; assay type: functional, cell-based
How it was run: (§1)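 Exposed 96 h to varying compound concentrations in 0.5% DMSO. Cell protein measured by sulforhodamine B; IC50 = concentration halving the increase in cell protein versus untreated cultures.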

HeLa [4] = assay: Growth inhibition of human HeLa cells measured after 96 hrs by sulforhodamine B assay; assay type: functional, cell-based; how it was run: as §1
[5] = Inhibition of bovine brain tubulin assembly preincubated for 15 mins followed by GTP addition measured for 20 mins by spectrophotometric method; design: species or system Bos taurus
NCI-H322M = assay: Growth inhibition of human NCI-H322M cells incubated for 48 hrs by sulforhodamine B assay; assay type: functional
IGROV-1 = assay: Growth inhibition of human IGROV1 cells incubated for 48 hrs by sulforhodamine B assay; assay type: functional; settings: IGROV-1, 48 h
SNB-19 = assay: Growth inhibition of human SNB19 cells incubated for 48 hrs by sulforhodamine B assay; assay type: functional; settings: SNB-19, 48 h
HCC 2998 = assay: Growth inhibition of human HCC2998 cells incubated for 48 hrs by sulforhodamine B assay; assay type: functional; settings: HCC 2998, 48 h
MDA-MB-231 = assay: Growth inhibition of human MDA-MB-231 cells incubated for 48 hrs by sulforhodamine B assay; assay type: functional; settings: MDA-MB-231, 48 h
HL-60(TB) = assay: Growth inhibition of human HL-60(TB) cells incubated for 48 hrs by sulforhodamine B assay; assay type: functional; settings: HL-60, 48 h
Bos taurus = species on record: Bos taurus; assay: Displacement of [3H]colchicine from bovine brain tubulin at 5 uM measured after 10 mins by liquid scintillation counting method relative to control
786-0 = assay: Growth inhibition of human 786-0 cells incubated for 48 hrs by sulforhodamine B assay; assay type: functional; settings: 786-0, 48 h
UACC-62 = assay: Growth inhibition of human UACC62 cells incubated for 48 hrs by sulforhodamine B assay; assay type: functional; settings: UACC-62, 48 h
CAKI-1 = assay: Growth inhibition of human Caki1 cells incubated for 48 hrs by sulforhodamine B assay; assay type: functional; settings: CAKI-1, 48 h
COLO 205 = assay: Growth inhibition of human COLO205 cells incubated for 48 hrs by sulforhodamine B assay; assay type: functional; settings: COLO 205, 48 h
MOLT-4 = assay: Growth inhibition of human MOLT4 cells incubated for 48 hrs by sulforhodamine B assay; assay type: functional; settings: MOLT-4, 48 h
MCF7 = assay: Growth inhibition of human MCF7 cells incubated for 48 hrs by sulforhodamine B assay; assay type: functional; settings: MCF7, 48 h
SK-MEL-5 = assay: Growth inhibition of human SK-MEL-5 cells incubated for 48 hrs by sulforhodamine B assay; assay type: functional; settings: SK-MEL-5, 48 h
NCI/ADR-RES [6] = assay: Growth inhibition of human NCI/ADR-RES cells incubated for 48 hrs by sulforhodamine B assay; assay type: functional
SK-OV-3 = assay: Growth inhibition of human SKOV3 cells incubated for 48 hrs by sulforhodamine B assay; assay type: functional; settings: SK-OV-3, 48 h
MDA-MB-468 = assay: Growth inhibition of human MDA-MB-468 cells incubated for 48 hrs by sulforhodamine B assay; assay type: functional; settings: MDA-MB-468, 48 h
U-251 = assay: Growth inhibition of human U251 cells incubated for 48 hrs by sulforhodamine B assay; assay type: functional; settings: U-251, 48 h
HCT-15 = assay: Growth inhibition of human HCT15 cells incubated for 48 hrs by sulforhodamine B assay; assay type: functional; settings: HCT-15, 48 h
OVCAR-5 = assay: Growth inhibition of human OVCAR5 cells incubated for 48 hrs by sulforhodamine B assay; assay type: functional; settings: OVCAR-5, 48 h
SF-268 = assay: Growth inhibition of human SF268 cells incubated for 48 hrs by sulforhodamine B assay; assay type: functional; settings: SF-268, 48 h
SF-295 = assay: Growth inhibition of human SF295 cells incubated for 48 hrs by sulforhodamine B assay; assay type: functional; settings: SF-295, 48 h
A549 = assay: Growth inhibition of human A549/ATCC cells incubated for 48 hrs by sulforhodamine B assay; assay type: functional; settings: A549, 48 h
RXF 393 = assay: Growth inhibition of human RXF393 cells incubated for 48 hrs by sulforhodamine B assay; assay type: functional; settings: RXF 393, 48 h
CCRF-CEM = assay: Growth inhibition of human CCRF-CEM cells incubated for 48 hrs by sulforhodamine B assay; assay type: functional
OVCAR-4 = assay: Growth inhibition of human OVCAR4 cells incubated for 48 hrs by sulforhodamine B assay; assay type: functional; settings: OVCAR-4, 48 h
M14 = assay: Growth inhibition of human M14 cells incubated for 48 hrs by sulforhodamine B assay; assay type: functional; settings: M14, 48 h
NCI-H23 = assay: Growth inhibition of human NCI-H23 cells incubated for 48 hrs by sulforhodamine B assay; assay type: functional; settings: NCI-H23, 48 h
Malme-3M = assay: Growth inhibition of human MALME-3M cells incubated for 48 hrs by sulforhodamine B assay; assay type: functional
KM12 = assay: Growth inhibition of human KM12 cells incubated for 48 hrs by sulforhodamine B assay; assay type: functional; settings: KM12, 48 h
EKVX = assay: Growth inhibition of human EKVX cells incubated for 48 hrs by sulforhodamine B assay; assay type: functional
Hs-578T = assay: Growth inhibition of human Hs578T cells incubated for 48 hrs by sulforhodamine B assay; assay type: functional
RPMI-8226 = assay: Growth inhibition of human RPMI8226 cells incubated for 48 hrs by sulforhodamine B assay; assay type: functional; settings: RPMI-8226, 48 h
NCI-H522 = assay: Growth inhibition of human NCI-H522 cells incubated for 48 hrs by sulforhodamine B assay; assay type: functional; settings: NCI-H522, 48 h
UACC-257 = assay: Growth inhibition of human UACC257 cells incubated for 48 hrs by sulforhodamine B assay; assay type: functional; settings: UACC-257, 48 h
HCT-116 = assay: Growth inhibition of human HCT116 cells incubated for 48 hrs by sulforhodamine B assay; assay type: functional; settings: HCT-116, 48 h
DU-145 = assay: Growth inhibition of human DU145 cells incubated for 48 hrs by sulforhodamine B assay; assay type: functional; settings: DU-145, 48 h
SK-MEL-28 = assay: Growth inhibition of human SK-MEL-28 cells incubated for 48 hrs by sulforhodamine B assay; assay type: functional; settings: SK-MEL-28, 48 h
UO-31 = assay: Growth inhibition of human UO31 cells incubated for 48 hrs by sulforhodamine B assay; assay type: functional; settings: UO-31, 48 h
TK-10 = assay: Growth inhibition of human TK10 cells incubated for 48 hrs by sulforhodamine B assay; assay type: functional; settings: TK-10, 48 h
K562 = assay: Growth inhibition of human K562 cells incubated for 48 hrs by sulforhodamine B assay; assay type: functional; settings: K562, 48 h
NCI-H226 = assay: Growth inhibition of human NCI-H226 cells incubated for 48 hrs by sulforhodamine B assay; assay type: functional; settings: NCI-H226, 48 h
HOP-62 = assay: Growth inhibition of human HOP62 cells incubated for 48 hrs by sulforhodamine B assay; assay type: functional; settings: HOP-62, 48 h
LOX IMVI = assay: Growth inhibition of human LOXIMVI cells incubated for 48 hrs by sulforhodamine B assay; assay type: functional
OVCAR-3 = assay: Growth inhibition of human OVCAR3 cells incubated for 48 hrs by sulforhodamine B assay; assay type: functional; settings: OVCAR-3, 48 h
OVCAR-8 [7] = assay: Growth inhibition of human OVCAR8 cells incubated for 48 hrs by sulforhodamine B assay; assay type: functional; settings: OVCAR-8, 48 h
SN12C = assay: Growth inhibition of human SN12C cells incubated for 48 hrs by sulforhodamine B assay; assay type: functional
SNB-75 = assay: Growth inhibition of human SNB75 cells incubated for 48 hrs by sulforhodamine B assay; assay type: functional; settings: SNB-75, 48 h
SF-539 = assay: Growth inhibition of human SF539 cells incubated for 48 hrs by sulforhodamine B assay; assay type: functional; settings: SF-539, 48 h
MDA-MB-435 = assay: Growth inhibition of human MDA-MB-435 cells incubated for 48 hrs by sulforhodamine B assay; assay type: functional; settings: MDA-MB-435, 48 h
T47D = assay: Growth inhibition of human T47D cells incubated for 48 hrs by sulforhodamine B assay; assay type: functional
SW-620 = assay: Growth inhibition of human SW620 cells incubated for 48 hrs by sulforhodamine B assay; assay type: functional; settings: SW-620, 48 h
ACHN = assay: Growth inhibition of human ACHN cells incubated for 48 hrs by sulforhodamine B assay; assay type: functional
SR = assay: Growth inhibition of human SR cells incubated for 48 hrs by sulforhodamine B assay; assay type: functional
HOP-92 = assay: Growth inhibition of human HOP92 cells incubated for 48 hrs by sulforhodamine B assay; assay type: functional; settings: HOP-92, 48 h
BT-549 = assay: Growth inhibition of human BT549 cells incubated for 48 hrs by sulforhodamine B assay; assay type: functional; settings: BT-549, 48 h
A498 = assay: Growth inhibition of human A498 cells incubated for 48 hrs by sulforhodamine B assay; assay type: functional; settings: A498, 48 h
NCI-H460 = assay: Growth inhibition of human NCI-H460 cells incubated for 48 hrs by sulforhodamine B assay; assay type: functional; settings: NCI-H460, 48 h
A-431 = assay: Cytotoxicity against human A431 cells; assay type: functional, cell-based
Chorioallantoic membrane = assay: Antiangiogenic activity in Leghorn chicken egg chorioallantoic membrane assessed as inhibition of human VEGF-165/bFGF-induced blood vessels formation measured after 40 hrs by microscopic method; assay type: functional, tissue-based; settings: Gallus gallus

## CC(=O)O[C@H]1C(=O)[C@@]2(C)[C@H]([C@H](OC(=O)c3ccccc3)[C@]3(O)C[C@H](OC(=O)[C@H](O)[C@@H](NC(=O)c4ccccc4)c4ccccc4)C(C)=C1C3(C)C)[C@]1(OC(C)=O)CO[C@@H]1C[C@@H]2O [PACLITAXEL]
OVCAR-8 [1]
  IC50: 5 nM
NCI/ADR-RES [2]
  IC50: 2500 nM
HeLa [3]
  IC50: 16 nM
HeLa [4]
  IC50: 5.3 nM

## COc1ccc2c(c1)CCN2c1nc(C)nc2c(Cc3ccccc3)c[nH]c12
[5]
  IC50: > 20000 nM

## COc1ccc2c(c1)CCCN2c1nc(C)nc2c(Cc3ccccc3)c[nH]c12
NCI-H322M
  GI50: 362 nM
IGROV-1
  GI50: 440 nM
SNB-19
  GI50: 549 nM
HCC 2998
  GI50: 318 nM
MDA-MB-231
  GI50: 641 nM
HL-60(TB)
  GI50: 222 nM
Bos taurus
  inhibition: 43%
786-0
  GI50: 934 nM
UACC-62
  GI50: 659 nM
CAKI-1
  GI50: 341 nM
COLO 205
  GI50: 232 nM
MOLT-4
  GI50: 345 nM
MCF7
  GI50: 248 nM
SK-MEL-5
  GI50: 325 nM
NCI/ADR-RES [6]
  GI50: 265 nM
SK-OV-3
  GI50: 423 nM
MDA-MB-468
  GI50: 153 nM
U-251
  GI50: 316 nM
HCT-15
  GI50: 366 nM
OVCAR-5
  GI50: 543 nM
SF-268
  GI50: 723 nM
SF-295
  GI50: 192 nM
A549
  GI50: 406 nM
RXF 393
  GI50: 212 nM
CCRF-CEM
  GI50: 226 nM
OVCAR-4
  GI50: 468 nM
M14
  GI50: 252 nM
NCI-H23
  GI50: 320 nM
Malme-3M
  GI50: 330 nM
KM12
  GI50: 366 nM
EKVX
  GI50: 463 nM
Hs-578T
  GI50: 582 nM
RPMI-8226
  GI50: 266 nM
NCI-H522
  GI50: 316 nM
UACC-257
  GI50: 108 nM
HCT-116
  GI50: 368 nM
DU-145
  GI50: 383 nM
SK-MEL-28
  GI50: 368 nM
UO-31
  GI50: 390 nM
TK-10
  GI50: 123 nM
K562
  GI50: 111 nM
NCI-H226
  GI50: 136 nM
HOP-62
  GI50: 379 nM
LOX IMVI
  GI50: 521 nM
OVCAR-3
  GI50: 285 nM
OVCAR-8 [7]
  GI50: 487 nM
SN12C
  GI50: 618 nM
HeLa [4]
  IC50: 250 nM
SNB-75
  GI50: 182 nM
SF-539
  GI50: 260 nM
MDA-MB-435
  GI50: 341 nM
T47D
  GI50: 128 nM
SW-620
  GI50: 370 nM
ACHN
  GI50: 830 nM
SR
  GI50: 922 nM
HOP-92
  GI50: 189 nM
BT-549
  GI50: 755 nM
A498
  GI50: 197 nM
NCI-H460
  GI50: 337 nM

## COc1ccc(N(C)c2nc(N)nc3c(Cc4ccccc4)c[nH]c23)cc1
A-431
  IC50: 700 nM
[5]
  IC50: > 20000 nM
Chorioallantoic membrane
  IC50: 2300 nM
